Results collected from several papers.
Protocols differ between the studies behind these lines.
Medium: plasma

| SMILES | system | conditions | endpoint | result |
| --- | --- | --- | --- | --- |
| CCc1cc(C(=O)NC)c2nccc(N3CCc4c(cc(Cn5ccnc5)cc4-c4cn(C)nc4C(F)(F)F)C3=O)c2c1 | male Sprague-Dawley rat | oral, 50 mg/kg | Cmax | 18400 ng/mL |
| CCOC(=O)[C@@]12C[C@@H]1[C@@H](n1ccc3c(NC)nc(C#Cc4ccc(Cl)s4)nc31)[C@H](O)[C@@H]2O | male Sprague-Dawley rat | oral, 1 mg/kg | Cmax | 9.97 ng/mL |
| COc1cc2c3c(n(CCCN4CCOCC4)c(=O)c2cc1OC)-c1cc2c(cc1C3=O)OCO2 | male Fischer 344 rat | intravenous, 12 mg/m², single dose | Cmax | 406 ng/mL |
| C=CC(=O)N1CC2CC(n3nc(-c4ccc(C(=O)Nc5ccccn5)cc4)c4c(N)ncnc43)CC2C1 (centres unmarked) | male Wistar rat | oral, 30 mg/kg | Cmax | 1260 ng/mL |
| CC(C)(O)c1cn(-c2ccc(-c3cc(F)c(CO)c(S(C)(=O)=O)c3)cc2F)c(C(C)(C)c2c(Cl)cccc2Cl)n1 | male cynomolgus monkey | intravenous, 1 mg/kg, single dose | half-life | 600 to 720 min |
| CCCC[C@@H]1NC(=O)[C@H](Cc2ccc(O)cc2)NC(=O)[C@@H]2CCCN2C(=O)[C@H](CC(=O)O)NC(=O)[C@H](C)NC(=O)[C@H](Cc2ccccc2)NC(=O)[C@@H]2CSCCC(=O)N3CN(CN(C3)C(=O)CCSC[C@@H](C(=O)N[C@@H](C)C(N)=O)NC1=O)C(=O)CCSC[C@H](NC(C)=O)C(=O)N[C@@H](CC(C)(C)C)C(=O)N1CCC[C@H]1C(=O)N[C@@H](CCC(=O)O)C(=O)N[C@H](CCCCNC(=O)CCc1cn(CCOCCOCCOCCOCCOCCC(=O)N[C@H]3CSCCC(=O)N4CN5CN(C4)C(=O)CCSC[C@H](NC(=O)[C@@H](CC(=O)O)NC(=O)[C@H](Cc4cccc6ccccc46)NC(=O)[C@@H]4CCCN4C3=O)C(=O)N[C@@H](CCSC)C(=O)N[C@@H](CCCCNC(=N)N)C(=O)N[C@@H](CC(=O)O)C(=O)N[C@@H](Cc3c[nH]c4ccccc34)C(=O)N[C@@H](CO)C(=O)N[C@@H]([C@@H](C)O)C(=O)N3CCC[C@H]3C(=O)N3C[C@H](O)C[C@H]3C(=O)N[C@@H](Cc3c[nH]c4ccccc34)C(=O)N[C@H](C(N)=O)CSCCC5=O)nn1)C(=O)N1CCC[C@H]1C(=O)N[C@@H](Cc1ccc(O)cc1)C(=O)N2 | cynomolgus monkey | intravenous, 1 mg/kg, infusion | half-life | 30 min |
| CN(C(=O)n1cnc(-c2ccc[n+]([O-])c2)c1)C1CCCCC1 | male cynomolgus monkey | oral, 0.3 mg/kg | half-life | 132 min |
| CCN(CC)C(=O)[C@@]1(c2ccccc2)C[C@H]1CN | male cynomolgus monkey | oral, 30 mg/kg | half-life | 378 min |
